ChEMBL document CHEMBL1145104, “Discovery of a long-chain carbamoyl aminocarnitine derivative, a reversible carnitine palmitoyltransferase inhibitor with antiketotic and antidiabetic activity” (J Med Chem, 2003)

What was measured:
[1] = target: T1, Carnitine O-palmitoyltransferase 1, liver isoform (Rattus norvegicus, UniProt P32198); assay: Inhibition of [14C]palmitoyl-CoA and carnitine binding to carnitine palmitoyltransferase I from rat liver mitochondria
T1 sequence (P32198 whole entry): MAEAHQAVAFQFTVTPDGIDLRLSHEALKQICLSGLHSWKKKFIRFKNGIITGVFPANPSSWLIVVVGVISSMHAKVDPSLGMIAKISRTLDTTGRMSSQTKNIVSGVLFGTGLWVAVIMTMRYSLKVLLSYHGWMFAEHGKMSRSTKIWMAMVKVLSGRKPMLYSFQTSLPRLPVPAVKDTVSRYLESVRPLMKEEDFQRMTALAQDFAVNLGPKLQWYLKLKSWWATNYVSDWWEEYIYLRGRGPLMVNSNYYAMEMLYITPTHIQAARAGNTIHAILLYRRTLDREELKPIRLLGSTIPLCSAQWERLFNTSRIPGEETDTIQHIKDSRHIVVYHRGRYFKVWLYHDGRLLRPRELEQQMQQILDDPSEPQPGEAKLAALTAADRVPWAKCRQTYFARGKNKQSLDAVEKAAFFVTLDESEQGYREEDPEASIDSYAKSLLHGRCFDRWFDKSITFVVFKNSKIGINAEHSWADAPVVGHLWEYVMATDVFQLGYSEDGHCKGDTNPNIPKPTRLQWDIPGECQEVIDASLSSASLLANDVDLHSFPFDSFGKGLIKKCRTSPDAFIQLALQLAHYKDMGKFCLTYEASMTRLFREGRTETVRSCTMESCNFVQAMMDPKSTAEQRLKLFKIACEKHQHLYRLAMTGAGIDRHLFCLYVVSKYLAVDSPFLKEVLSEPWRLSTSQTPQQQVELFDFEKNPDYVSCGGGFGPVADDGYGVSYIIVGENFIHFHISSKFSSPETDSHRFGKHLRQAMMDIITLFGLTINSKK
Procedure, shortened: (§1)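 Intact mitochondria freshly isolated from the livers of fed male Sprague-Dawley rats, suspended in buffer with 225 mM sucrose. Assay medium at pH 7.5 with [14C]palmitoyl-CoA and L-carnitine, and inhibitor at 0–3 mM. Run 1 min at 37 °C; radiolabelled palmitoylcarnitine formation was measured. IC50 was taken from the inhibition curve; mean of two determinations in triplicate.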

[2] = target: T2, Carnitine O-palmitoyltransferase 1, muscle isoform (Rattus norvegicus, UniProt Q63704); assay: In vitro inhibition of [14C]palmitoyl-CoA and carnitine binding to carnitine palmitoyltransferase I of rat heart mitochondria
T2 sequence (Q63704 whole entry): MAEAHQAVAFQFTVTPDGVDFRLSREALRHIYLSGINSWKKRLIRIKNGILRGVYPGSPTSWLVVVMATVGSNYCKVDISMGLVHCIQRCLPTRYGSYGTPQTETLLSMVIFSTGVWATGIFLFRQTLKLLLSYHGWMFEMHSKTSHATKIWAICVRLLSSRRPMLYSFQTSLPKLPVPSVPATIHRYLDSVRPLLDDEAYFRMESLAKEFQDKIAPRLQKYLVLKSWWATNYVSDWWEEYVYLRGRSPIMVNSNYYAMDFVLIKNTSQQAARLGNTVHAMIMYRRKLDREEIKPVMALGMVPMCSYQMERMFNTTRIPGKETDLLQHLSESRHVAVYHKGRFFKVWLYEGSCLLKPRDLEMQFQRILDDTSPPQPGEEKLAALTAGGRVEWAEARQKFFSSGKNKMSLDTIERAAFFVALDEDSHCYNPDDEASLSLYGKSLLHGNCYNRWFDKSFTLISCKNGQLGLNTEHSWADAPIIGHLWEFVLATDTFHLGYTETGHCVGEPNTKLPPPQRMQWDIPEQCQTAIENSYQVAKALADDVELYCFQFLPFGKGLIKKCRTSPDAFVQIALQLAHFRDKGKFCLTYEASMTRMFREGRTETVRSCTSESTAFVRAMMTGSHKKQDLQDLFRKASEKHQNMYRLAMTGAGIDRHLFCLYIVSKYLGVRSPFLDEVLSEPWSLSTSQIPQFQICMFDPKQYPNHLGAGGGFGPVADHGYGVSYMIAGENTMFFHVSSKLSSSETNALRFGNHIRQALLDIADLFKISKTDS
Procedure, shortened: as §1, with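 “hearts” for “livers”, “75” for “225”, “[14C]palmitoyl incorporated into carnitine” for “radiolabelled palmitoylcarnitine formation”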

[3] = target: T1, Carnitine O-palmitoyltransferase 1, liver isoform; assay: Inhibition of rat liver carnitine palmitoyltransferase I; details: read-out: Ki app; procedure, shortened: as §1
Rattus norvegicus [4] = organism: Rattus norvegicus; assay: Percent decrease of oleoylcarnitine levels in isolated rat hepatocytes at 3 mM compound concentration; No variation
Mus musculus [5] = assay: Percent decrease in the serum glucose level of mice treated with 50 mg/kg of compound orally for 45 days; assay type: functional; details: route oral
Procedure, shortened: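 Oral dosing of male C57BL/KsJ-db/db mice (8 weeks old, n=8) at 50 mg/kg or an equimolar dose, twice daily for 45 days; vehicle was 0.5% carboxymethylcellulose. Serum was collected 9 h after the last dose, after a 9 h fast. Glucose was measured with an autoanalyzer kit; percent reduction was calculated against untreated db/db controls; Student's t test.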

Mus musculus [6] = assay: Level of fructosamine in […] mice serum after treating with 50 mg/kg of compound orally for 45 days (originally-4.80+/-0.17 mmol/L); assay type: functional; details: route oral
Mus musculus [7] = assay: Level of glucose in […] mice serum after treating with 50 mg/kg of compound orally for 45 days (originally-673.9+/-44.09 mg/dL); assay type: functional; details: route oral
Rattus norvegicus [8] = organism: Rattus norvegicus; assay: Effective dose of compound that reduces serum beta-hydroxybutyrate levels in rats
Mus musculus [9] = assay: Percent decrease in the serum fructosamine level of mice treated with 50 mg/kg of compound orally for 45 days; assay type: functional; details: route oral
Procedure, shortened: (§2)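 Male C57BL/KsJ-db/db mice, 8 weeks old, n=8 per group. Dosed orally at 50 mg/kg or an equimolar dose, twice daily for 45 days; controls got 0.5% carboxymethylcellulose vehicle at 10 mL/kg. Sampled 9 h after the last dose, after a 9 h fast. Percent change was calculated against untreated db/db controls.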

Mus musculus [10] = assay: Percent decrease in the liver glycogen level of mice treated with 50 mg/kg of compound orally for 45 days; assay type: functional; details: route oral; procedure, shortened: as §2
Mus musculus [11] = assay: Percent increase in the liver triglycerides content of mice treated with 50 mg/kg of compound orally for 45 days; details: route oral
Mus musculus [12] = assay: Percent increase of free fatty acids level in serum of mice treated with 50 mg/kg of compound orally for 45 days; details: route oral

IC50 [1]	IC50 [2]	Compound	other results
1.8 µM	> 120 µM	CCCCCCCCCCCCNC(=O)N[C@@H](CC(=O)[O-])C[N+](C)(C)C	
> 300 µM	> 300 µM	CCCCCCCCCNC(=O)N[C@H](CC(=O)[O-])C[N+](C)(C)C	
6 µM	> 10 µM	CCCCCCCCCCCCS(=O)(=O)N[C@H](CC(=O)[O-])C[N+](C)(C)C	
	118 µM	CCCCCCCCCCCNC(=O)N[C@@H](CC(=O)[O-])C[N+](C)(C)C	
58.8 µM	167 µM	CCCCCCCCCCCCCCNC(=O)N[C@H](CC(=O)[O-])C[N+](C)(C)C [TEGLICAR]	
> 300 µM	> 300 µM	CCCCCCCCOC(=O)N[C@H](CC(=O)[O-])C[N+](C)(C)C	
31.3 µM	46.2 µM	CCCCCCCCCNC(=O)N[C@@H](CC(=O)[O-])C[N+](C)(C)C	
9.5 µM	80.1 µM	CCCCCCCCOC(=O)N[C@@H](CC(=O)[O-])C[N+](C)(C)C	
43.6 µM	> 300 µM	CCCCCCCNC(=O)N[C@@H](CC(=O)[O-])C[N+](C)(C)C	
0.7 µM	3.4 µM	CCCCCCCCCCCCS(=O)(=O)N[C@@H](CC(=O)[O-])C[N+](C)(C)C	

Compound	IC50 [1]	IC50 [2]	other results
CCCCCCCCCCCCCCNC(=O)N[C@@H](CC(=O)[O-])C[N+](C)(C)C	1.1 µM	43.4 µM	Ki [3]: 0.36 µM; Decrease (Rattus norvegicus [4]): No variation; Decrease (Mus musculus [5]): -25%; Level in serum (Mus musculus [6]): 3.37 mM l-1; Level in serum (Mus musculus [7]): 202.6 mg/dL; ED50 (Rattus norvegicus [8]): 14.5 mg/kg; Decrease (Mus musculus [9]): -30%; Decrease (Mus musculus [10]): -25%; Increase (Mus musculus [11]): 38%; Increase (Mus musculus [12]): 20%
